Test results from paper PMC6416488 (Protein and Peptide Letters, 2019).

Experiments:
[1] = Solvent- and light-mediated curcumin degradation; assay type: physicochemical; settings: absolute ethanol, 10 μM curcumin, absorbance 420 nm
How it was run: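 Test compound: 5 mM methanol stock diluted to 10 μM in absolute ethanol. Samples were held at room temperature either in darkness or under a 100 W lamp. Absorbance maximum at 420 nm was recorded at intervals within 30 min. Degradation rate was taken from the initial slope of a best-fit line.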

[2] = Effect of temperature on hydrolytic stability of curcumin; assay type: physicochemical; settings: 80°C, 10 μM curcumin, 20 mM sodium phosphate buffer pH 7.0, 60 min, darkness
How it was run: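 Test compound: 1 mM methanol stock diluted to 10 μM in 20 mM sodium phosphate buffer pH 7.0. Kept in darkness at 4, 25, 37 or 80 °C for up to 60 min and sampled at set intervals. Fluorescence spectra were taken at excitation 420 nm, emission 440–700 nm, with slits 10/20. Maximum emission was followed over time, and the decomposition rate was taken from the initial slope of a linear fit.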

native (unmodified) BSA = native (unmodified) BSA (Bos taurus, UniProt P02769); assay: Intrinsic fluorescence quenching, binding constant and thermodynamics; set-up: species or system Bovine; settings: unmodified albumin
Sequence of native (unmodified) BSA (P02769 25-607): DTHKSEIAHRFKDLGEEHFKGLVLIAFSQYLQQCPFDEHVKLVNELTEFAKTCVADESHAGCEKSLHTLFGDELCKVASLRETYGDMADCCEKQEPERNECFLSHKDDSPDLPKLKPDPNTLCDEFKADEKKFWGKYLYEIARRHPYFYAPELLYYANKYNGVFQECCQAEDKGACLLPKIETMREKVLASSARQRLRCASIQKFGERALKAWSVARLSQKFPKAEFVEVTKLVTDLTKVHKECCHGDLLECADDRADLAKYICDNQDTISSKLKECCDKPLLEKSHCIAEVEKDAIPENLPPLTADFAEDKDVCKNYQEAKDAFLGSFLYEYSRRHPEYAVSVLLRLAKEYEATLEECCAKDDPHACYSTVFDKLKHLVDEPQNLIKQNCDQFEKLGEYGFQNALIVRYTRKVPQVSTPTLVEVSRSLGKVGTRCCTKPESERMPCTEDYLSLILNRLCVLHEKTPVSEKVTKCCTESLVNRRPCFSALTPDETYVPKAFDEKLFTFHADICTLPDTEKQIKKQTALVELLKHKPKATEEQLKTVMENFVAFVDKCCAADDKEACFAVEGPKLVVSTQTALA

[3] = target: modified (acetylated) BSA (Bos taurus, UniProt P02769); assay: Intrinsic fluorescence quenching, binding constant and thermodynamics; set-up: species or system Bovine; settings: modified albumin
Sequence of modified (acetylated) BSA (P02769 25-607): as above
How it was run: (§1)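 Proteins were acetylated at 10% w/v in water, 30 °C, pH 7.5–8.5, with acetic anhydride 0.5 g/g protein added over 30–90 min. They were dialysed 24 h against 20 mM phosphate pH 7.0, and lysine modification was checked by TNBS. β-lg was purified from cow milk (>97% by SDS-PAGE). Protein (1 μM) was mixed 1 min with test compound (0–2 μM). Intrinsic fluorescence was read at ex 290, em 310–700 nm. Kb and n came from a double-log Stern–Volmer plot, ΔH°/ΔS° from van't Hoff, and ΔG° from Gibbs.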

native (unmodified) β-lg = target: T1, native (unmodified) β-lg (Bos taurus, UniProt P02754); assay: Intrinsic fluorescence quenching, binding constant and thermodynamics; set-up: species or system Bovine; settings: unmodified B-LG
T1 sequence (P02754 17-178): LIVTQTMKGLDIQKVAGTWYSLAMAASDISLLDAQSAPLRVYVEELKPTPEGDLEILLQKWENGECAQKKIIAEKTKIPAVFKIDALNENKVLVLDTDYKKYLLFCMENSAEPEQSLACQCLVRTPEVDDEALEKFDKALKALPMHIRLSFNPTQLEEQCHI
How it was run: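 Unmodified protein was used; β-lg was purified from fresh cow milk (>97% by SDS-PAGE). Protein (1 μM) in 20 mM sodium phosphate pH 7.0 was co-incubated 1 min with test compound (0–2 μM). Quenching was read at excitation 290 nm, emission 310–700 nm, slits 5/10 nm. Kb and n came from a modified Stern–Volmer double-log plot, ΔH° and ΔS° from the van't Hoff ln Kb vs 1/T slope and intercept, and ΔG° from the Gibbs equation. Data points are means of three determinations.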

[4] = target: T2, modified (acetylated) β-lg (Bos taurus, UniProt P02754); assay: Intrinsic fluorescence quenching, binding constant and thermodynamics; set-up: species or system Bovine; settings: modified B-LG
T2 sequence (P02754 17-178): T1 sequence (P02754 17-178)
How it was run: as §1

SKNMC cells = assay: MTT assay, in vitro anti-cancer activity; assay type: cell-based, human; settings: 44 µM, 24 h
How it was run: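 SKNMC cells were grown in DMEM with 10% FBS and 1% penicillin–streptomycin at 37 °C, 5% CO2, 95% humidity. They were seeded at 20,000/well and pre-incubated 24 h. Medium was replaced with protein-free DMEM, and test compound in DMSO (0–50 μM), alone or protein-complexed, was added for 24 h. MTT (0.5 mg/mL) was added for 4 h, formazan was dissolved in DMSO, and A570 was read. Viability is relative to untreated cells; three separate experiments.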

PC12 cells = assay: Intracellular ROS; assay type: cell-based, rat; settings: 1 μM curcumin pretreatment 6 h, H2O2 125 μM 16 h, DCFH-DA
How it was run: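 PC12 cells were seeded at 20,000/well and pre-incubated 24 h, then switched to protein-free DMEM. They were pretreated 6 h with 1 μM test compound or its protein complex, then exposed to freshly prepared H2O2 (125 μM) for 16 h. DCFH-DA (10 μM) was added for 45 min at 37 °C. Cells were washed twice in PBS, and DCF fluorescence (ex 480/488, em 540/525 nm) was read by microplate reader. Controls were DMSO-treated cells. Results are mean ± S.E.M. of three experiments.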

[5] = ref 3b; cited from earlier work
[6] = physiological pH; cited from earlier work
[7] = extremely safe even at very high doses; cited from earlier work
[8] = phase I trial, oral administration of 3.6 g/day; cited from earlier work
[9] = without and in the presence of β-lg; ref 10d; cited from earlier work

1,7-bis(4-hydroxy-3-methoxyphenyl)-1,6- heptadiene-3,5-dione [curcumin]
degradation in non-aqueous solvent [1]: did not degrade
initial curcumin population remained intact [2]: more than 40%
ΔG° (native (unmodified) BSA; 310 K (per Table S1)): -9.1702 ± 0.2751 kcal/mol
N (number of curcumin binding sites) (native (unmodified) BSA; Table 1): 1.249±0.02
ΔH° (native (unmodified) BSA; van't Hoff, 277-310 K): 6.4971 ± 0.195 kcal/mol
ΔS° (native (unmodified) BSA; van't Hoff, 277-310 K): 0.212±0.002 J mol^-1·K^-1
ΔG° ([3]; 310 K (per Table S1)): -4.6953 ± 0.141 kcal/mol
N (number of curcumin binding sites) ([3]; Table 1): 0.975±0.015
ΔH° ([3]; van't Hoff, 277-310 K): -8.1783 ± 0.163 kcal/mol
ΔS° ([3]; van't Hoff, 277-310 K): -0.047±0.001 J mol^-1·K^-1
ΔG° (native (unmodified) β-lg; 310 K (per Table S1)): -7.0335 ± 0.4218 kcal/mol
N (number of curcumin binding sites) (native (unmodified) β-lg; Table 1): 1.145±0.034
ΔH° (native (unmodified) β-lg; van't Hoff, 277-310 K): -6.4892 ± 0.195 kcal/mol
ΔS° (native (unmodified) β-lg; van't Hoff, 277-310 K): 0.007±0.001 J mol^-1·K^-1
ΔG° ([4]; 310 K (per Table S1)): -9.6836 ± 0.387 kcal/mol
N (number of curcumin binding sites) ([4]; Table 1): 1.347±0.042
ΔH° ([4]; van't Hoff, 277-310 K): 2.227 ± 0.0225 kcal/mol
ΔS° ([4]; van't Hoff, 277-310 K): 0.161±0.006 J mol^-1·K^-1
cell viability (SKNMC cells): 88%
effect on H2O2-induced intracellular ROS levels (PC12 cells): significantly reduced
solubility in water [5]: about 11 ng/mL
time to molecular fragmentation and degradation by hydrolysis [6]: ≤ 30 min
safe dose [7]: 8 to 12 g/day
concentration of curcumin in plasma [8]: 11.1 nM
concentration of curcumin in target tissues [8]: 1300 nM
curcumin half-life [9]: 30.8 min
